In general, IC50 refers to the concentration that gives 50% inhibition. As usually defined, the inhibition is the relative decrease from the control value, in per cent. As usually defined, the Kd is the constant that tells how readily two partners part at equilibrium.

Results on 24 molecules are retold here after ChEMBL document CHEMBL4725283, “Selective Peptidomimetic Inhibitors of NTMT1/2: Rational Design, Synthesis, Characterization, and Crystallographic Studies” (J Med Chem, 2020).

For series [1], the target named is T1, N-terminal Xaa-Pro-Lys N-methyltransferase 1 (Homo sapiens, UniProt Q9BV86).
T1 sequence (Q9BV86 whole entry): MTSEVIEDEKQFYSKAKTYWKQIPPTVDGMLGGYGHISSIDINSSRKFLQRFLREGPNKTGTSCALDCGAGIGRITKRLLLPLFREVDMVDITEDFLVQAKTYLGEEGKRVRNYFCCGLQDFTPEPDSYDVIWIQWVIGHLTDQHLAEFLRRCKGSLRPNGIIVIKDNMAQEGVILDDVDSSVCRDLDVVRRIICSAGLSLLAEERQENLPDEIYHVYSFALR
Kind of series: Inhibition of recombinant human full-length His6-tagged NTMT1 (1 to 222 residues) expressed in Escherichia coli BL21-CodonPlus(DE3)-RIL competent cells pre-incubated for 10 mins in presence of SAM and SAHH before RCC1-6 addition and measured after 15 mins by fluorescence based SAHH-coupled assay. The gist of the method: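 Pre-incubated 10 min at 37 °C, then started with RCC1-6 (10 µL of 50 µM stock in 100 µL). Line 11 screened at 30 µM; line 12 used 0–100 µM three-fold series, four-parameter fit. Triplicate.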

Series [2] deals with T2, N-terminal Xaa-Pro-Lys N-methyltransferase 1 (Homo sapiens) (UniProt Q9BV86).
T2 sequence (whole entry): T1 sequence (Q9BV86 whole entry)
Kind of series: Substrate activity at recombinant human full-length His6-tagged NTMT1 (1 to 222 residues) expressed in Escherichia coli BL21-CodonPlus(DE3)-RIL competent cells by MALDI-MS analysis.

The target in series [3] is T2, N-terminal Xaa-Pro-Lys N-methyltransferase 1 (Homo sapiens). Kind of series: Inhibition of recombinant human full-length His6-tagged NTMT1 (1 to 222 residues) expressed in Escherichia coli BL21-CodonPlus(DE3)-RIL competent cells at 30 uM pre-incubated for 10 mins in presence of SAM and SAHH before RCC1-6 addition and measured after 15 mins by fluorescence based SAHH-coupled assay relative to control. Particulars: time 25.0 min. The procedure, abridged:
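Pre-incubated 10 min at 37 °C, then started with RCC1-6 (10 µL of 50 µM stock in 100 µL). Read Ex 370/Em 500 nm for 15 min at 37 °C. Line 11 screened at 30 µM; line 12 used 0–100 µM three-fold series, four-parameter fit. Triplicate.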

Series [4] has as its target N-terminal Xaa-Pro-Lys N-methyltransferase 2 (Homo sapiens, UniProt Q5VVY1). In words: Binding affinity to recombinant human full-length His6-tagged NTMT2 by ITC assay. The gist of the method:
(§1)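 ITC at 25 °C. Purified protein (NTMT1 for line 1, NTMT2 for line 2) in 20 mM Tris-HCl pH 7.5, 150 mM NaCl, 0.5 mM TCEP at 30–50 µM final. Compound at 0.5–1 mM in the same buffer, titrated in as 26 injections of 10 µl, 180 s apart, reference power 15 µcal/sec.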

Series [5] can be described thus: Drug penetration in human HCT116 cells at 1 uM by MALDI-MS analysis. The class given is ADME, cell-based. Particulars: hct-116, 1 µM. The gist of the method:
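HCT116 cells in McCoy's 5A with 10% FBS and 1% antibiotic-antimycotic, seeded at 0.1 × 10^6 cells/mL in 24-well plates and incubated overnight at 37 °C, 5% CO2. Compound added and incubation continued for the specified time; TAT peptide run as control. Cells washed three times with PBS, freeze-lysed twice in liquid nitrogen, and lysate analysed by MALDI (DHB matrix) for intracellular compound.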

Series [6] deals with T1, N-terminal Xaa-Pro-Lys N-methyltransferase 1. In words: Binding affinity to recombinant human full-length His6-tagged NTMT1 (1 to 222 residues) by ITC assay. The gist of the method: as §1
For orientation: In ITC the heat of successive injections is recorded.

In series [7] the target is T2, N-terminal Xaa-Pro-Lys N-methyltransferase 1 (Homo sapiens). Kind of series: Inhibition of NTMT1 in human HCT116 cells assessed as decrease in me3-SPK level at 100 uM incubated for 72 hrs by Western blot analysis. In kind it is cell-based. Particulars: […]. The procedure, abridged: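 HCT116 cells seeded at 20,000 cells/well and treated 3 days with compound or PBS. Lysed in RIPA for 30 min on ice; equal protein (BCA) run on 12.5% SDS-PAGE and transferred to PVDF. Blotted with anti-me3-SPK (1:5000) overnight at 4 °C, with Lamin B1, SET and RCC1 antibodies, then HRP anti-rabbit.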
(In general: Immunoblotting shows a protein as a band on a membrane.)

Each structure is given as a SMILES string. Calls of active or inactive are those of the source. No cut-off for these calls is given here. Where a SMILES comes first, the peptide text is derived from it. [ ]: non-standard residue; d: D form. The star is where a group is joined. ξ: configuration not given here. ξαMeP = CC1(C(=O)O)CCCN1; X1 = O=C(Cc1ccc(O)cc1)*; PhAc = O=C(Cc1ccccc1)*; Bz = O=C(c1ccccc1)*

Sequence of N-terminal Xaa-Pro-Lys N-methyltransferase 2 (Q5VVY1 whole entry): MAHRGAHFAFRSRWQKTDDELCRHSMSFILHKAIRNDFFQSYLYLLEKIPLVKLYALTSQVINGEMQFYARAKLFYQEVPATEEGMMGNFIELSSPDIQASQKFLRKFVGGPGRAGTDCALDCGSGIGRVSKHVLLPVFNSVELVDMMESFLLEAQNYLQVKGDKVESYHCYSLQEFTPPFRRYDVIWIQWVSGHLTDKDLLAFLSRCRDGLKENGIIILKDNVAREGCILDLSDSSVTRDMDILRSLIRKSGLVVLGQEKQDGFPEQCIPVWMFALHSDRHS

For the molecule `N=C(N)NCCC[C@H](NC(=O)[C@H](CCCCN)NC(=O)[C@@H]1CCCN1C(=O)c1ccco1)C(N)=O`, the IC50 in series [1] was over 100 µM. In addition, in series [2], the outcome was inactive.
In the same order, the values of `N=C(N)NCCC[C@H](NC(=O)[C@H](CCCCN)NC(=O)[C@@H]1CCCN1C(=O)Cc1ccc(N)cc1)C(N)=O` are 4.3 µM and “inactive”.
`COc1ccc(CC(=O)N2CCC[C@H]2C(=O)N[C@@H](CCCCN)C(=O)N[C@@H](CCCNC(=N)N)C(N)=O)cc1`: the 50% inhibitory concentration (IC50) in series [1] was over 100 µM. The result in series [2] was inactive.
Take `N=C(N)NCCC[C@H](NC(=O)[C@H](CCCCN)NC(=O)[C@@H]1CCCN1C(=O)Cc1ccccc1)C(N)=O` (PhAc-Pro-Lys-Arg-NH2): in series [1], the IC50 came out at 6.85 µM. Moreover, in series [3], the inhibition was over 50%. The result in series [2] was inactive.
In the case of `N=C(N)NCCC[C@H](NC(=O)[C@H](CCCCN)NC(=O)[C@@H]1CCCN1C(=O)CCc1ccc(O)cc1)C(N)=O`, in series [1], the IC50 came out at 4.5 µM. Further, the result in series [2] was inactive.
As for `N=C(N)NCCC[C@H](NC(=O)[C@H](CCCCN)NC(=O)c1cccc(NC(=O)Cc2ccc(O)cc2)c1)C(N)=O`, the IC50 in series [1] was over 100 µM. In series [2], the result was inactive.
On to `N=C(N)NCCC[C@H](NC(=O)[C@H](CCCNC(=N)N)NC(=O)[C@H](CCCNC(=N)N)NC(=O)[C@H](CCCNC(=N)N)NC(=O)[C@H](CCCNC(=N)N)NC(=O)[C@H](CCCNC(=N)N)NC(=O)[C@H](CCCCN)NC(=O)[C@@H]1CCCN1C(=O)Cc1ccc(O)cc1)C(N)=O` (X1-PKRRRRRR-NH2), for which the values for the equilibrium dissociation constant (Kd) in series [4] and in series [6] were 1 µM and 0.3 µM, respectively. Moreover, in series [5], the Drug uptake result is “Active”. In addition, the inhibition entry in series [7] is “Active”.
`NCCCC[C@H](NC(=O)[C@@H]1CCCN1C(=O)Cc1ccc(O)cc1)C(N)=O`: the IC50 in series [1] was 16 µM. Also, the outcome in series [2] was inactive.
In the same order, the values of `N=C(N)NCCC[C@H](NC(=O)[C@H](CCCCN)NC(=O)c1ccccc1NC(=O)Cc1ccc(O)cc1)C(N)=O` are over 100 µM and “inactive”.
In the same order, the values of `N=C(N)NCCC[C@H](NC(=O)C[C@@H](CCCN)NC(=O)[C@@H]1CCCN1C(=O)Cc1ccc(O)cc1)C(N)=O` are 32.9 µM and “inactive”.
`N=C(N)NCCC[C@H](NC(=O)[C@H](CCCCN)NC(=O)[C@@H]1CCCN1CCc1ccc(O)cc1)C(N)=O`: the concentration for half-maximal inhibition (IC50) in series [1] is over 100 µM. Further, the outcome in series [2] was inactive.
Consider `NCCCC[C@H](NC(=O)[C@@H]1CCCN1C(=O)Cc1ccc(O)cc1)C(=O)NCC(N)=O`, for which, in series [1], the half-inhibitory concentration (IC50) is 13 µM. The result in series [2] was inactive.
In the same order, the values of `N=C(N)NCCC[C@H](NC(=O)[C@H](CCCCN)NC(=O)[C@@H]1CCCN1C(=O)C1CCCCC1)C(N)=O` are over 100 µM and “inactive”.
In the same order, the values of `C[C@@H](O)[C@H](NC(=O)[C@H](CCCCN)NC(=O)[C@@H]1CCCN1C(=O)Cc1ccc(O)cc1)C(N)=O` are 4.8 µM and “inactive”.
In the same order, the values of `N=C(N)NCCC[C@H](NC(=O)[C@H](CCCCN)NC(=O)[C@@H]1CCCN1C(=O)c1ccccc1)C(N)=O` (Bz-Pro-Lys-Arg-NH2) are over 100 µM and “inactive”.
As to `NCCCC[C@H](NC(=O)[C@H](CCCCN)NC(=O)[C@@H]1CCCN1C(=O)Cc1ccc(O)cc1)C(N)=O`, in series [1], the IC50 came to 1 µM. Also, the result in series [2] was inactive.
Turning to `N=C(N)NCCC[C@H](NC(=O)[C@H](CCCNC(=N)N)NC(=O)[C@H](CCCNC(=N)N)NC(=O)[C@H](CCC(N)=O)NC(=O)[C@H](CCCNC(=N)N)NC(=O)[C@H](CCCNC(=N)N)NC(=O)[C@H](CCCCN)NC(=O)[C@H](CCCCN)NC(=O)[C@H](CCCNC(=N)N)NC(=O)CNC(=O)[C@H](CCCNC(=N)N)NC(=O)[C@H](CCCCN)NC(=O)[C@@H]1CCCN1C(=O)Cc1ccc(O)cc1)C(N)=O`, the results for the Kd in series [4] and in series [6] were 3.4 µM and 0.6 µM, respectively. In addition, in series [5], the Drug uptake result is given as “Active”.
With `N=C(N)NCC[C@H](CC(N)=O)NC(=O)[C@H](CCCCN)NC(=O)[C@@H]1CCCN1C(=O)Cc1ccc(O)cc1`, the half-inhibitory concentration (IC50) in series [1] was 6.4 µM. Moreover, the outcome in series [2] was inactive.
In the same order, the values of `N=C(N)NCCC[C@@H](NC(=O)[C@H](CCCCN)NC(=O)[C@@H]1CCCN1C(=O)Cc1ccc(O)cc1)C(N)=O` are 4.2 µM and “inactive”.
In the same order, the values of `CC1(C(=O)N[C@@H](CCCCN)C(=O)N[C@@H](CCCNC(=N)N)C(N)=O)CCCN1C(=O)Cc1ccccc1` (stereo partly drawn) (PhAc-[ξαMeP]-Lys-Arg-NH2) are over 100 µM and “inactive”.
In the same order, the values of `C[C@H](NC(=O)[C@H](CCCCN)NC(=O)[C@@H]1CCCN1C(=O)Cc1ccc(O)cc1)C(N)=O` are 4.8 µM and “inactive”.
In the case of `N=C(N)NCCC[C@H](NC(=O)[C@H](CCCCN)NC(=O)[C@@H]1CCCN1C(=O)C1CCCC1)C(N)=O`, the IC50 in series [1] was over 100 µM. Also, the outcome in series [2] was inactive.
With `N=C(N)NCCC[C@H](NC(=O)[C@H](CCCCN)NC(=O)[C@@H]1CCCN1C(=O)Cc1ccc(CO)cc1)C(N)=O`, the outcome in series [2] was inactive.
`N=C(N)NCCC[C@H](NC(=O)[C@H](CCCCN)NC(=O)[C@@H]1CCCN1C(=O)CCc1ccc(N)cc1)C(N)=O`: in series [1], the concentration for half-maximal inhibition (IC50) was 12 µM. The outcome in series [2] was inactive.
